Experiments:
[1] = Selectivity for dopamine D2 over adrenergic alpha-1 receptor
In short: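 Selectivity is the ratio of Ki at 5-HT1A, D1 or D2 to Ki at α1. Ki values are means (±SD) of three separate experiments.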

[2] = target: Alpha adrenergic receptor 1A and 1B (Rattus norvegicus) (UniProt P15823+P43140); test: Selectivity for ADRA1B over ADRA1A; assay type: protein assay
In short: (§1)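 Subtype selectivity is the antilog of the difference between the pKb values at α1A, α1B and α1D, measured in isolated rat prostatic vas deferens, spleen and thoracic aorta.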

[3] = target: Alpha adrenergic receptor 1A and 1D (Rattus norvegicus) (UniProt P23944+P43140); test: Selectivity for ADRA1D over ADRA1A; assay type: protein assay; in short: as §1
Sequence of Alpha adrenergic receptor 1A and 1D (Rattus norvegicus) (P43140 whole entry, looked up, one chain of several): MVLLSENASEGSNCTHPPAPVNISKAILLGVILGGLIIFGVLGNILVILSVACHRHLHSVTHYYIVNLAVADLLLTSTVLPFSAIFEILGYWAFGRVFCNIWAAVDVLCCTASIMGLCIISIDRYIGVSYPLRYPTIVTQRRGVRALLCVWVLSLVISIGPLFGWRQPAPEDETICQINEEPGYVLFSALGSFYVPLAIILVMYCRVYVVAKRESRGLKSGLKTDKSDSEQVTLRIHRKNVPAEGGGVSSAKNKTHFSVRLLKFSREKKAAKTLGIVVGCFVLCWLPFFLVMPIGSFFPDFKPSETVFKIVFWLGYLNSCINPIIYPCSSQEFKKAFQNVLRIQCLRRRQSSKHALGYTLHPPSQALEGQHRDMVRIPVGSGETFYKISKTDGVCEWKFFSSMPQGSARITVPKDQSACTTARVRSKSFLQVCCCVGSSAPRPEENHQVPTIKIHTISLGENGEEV

[4] = target: T1, 5-hydroxytryptamine receptor 1A (Homo sapiens, UniProt P08908); test: Binding affinity to 5HT1A
T1 sequence (P08908 whole entry): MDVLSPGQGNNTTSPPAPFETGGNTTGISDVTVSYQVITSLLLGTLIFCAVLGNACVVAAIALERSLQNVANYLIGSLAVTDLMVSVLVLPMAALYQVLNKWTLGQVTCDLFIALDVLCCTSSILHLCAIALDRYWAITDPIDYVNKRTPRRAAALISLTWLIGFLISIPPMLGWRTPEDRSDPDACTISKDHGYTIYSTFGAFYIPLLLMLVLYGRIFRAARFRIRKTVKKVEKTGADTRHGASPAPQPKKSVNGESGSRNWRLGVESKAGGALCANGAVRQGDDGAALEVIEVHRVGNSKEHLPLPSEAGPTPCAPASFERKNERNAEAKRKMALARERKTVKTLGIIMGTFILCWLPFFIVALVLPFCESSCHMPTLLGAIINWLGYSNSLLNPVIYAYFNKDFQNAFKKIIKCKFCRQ

[5] = target: T2, Alpha-1D adrenergic receptor (Rattus norvegicus) (UniProt P23944); test: Antagonistic activity at ADRA1D in rat thoracic aorta; assay type: functional, tissue-based
T2 sequence (whole entry): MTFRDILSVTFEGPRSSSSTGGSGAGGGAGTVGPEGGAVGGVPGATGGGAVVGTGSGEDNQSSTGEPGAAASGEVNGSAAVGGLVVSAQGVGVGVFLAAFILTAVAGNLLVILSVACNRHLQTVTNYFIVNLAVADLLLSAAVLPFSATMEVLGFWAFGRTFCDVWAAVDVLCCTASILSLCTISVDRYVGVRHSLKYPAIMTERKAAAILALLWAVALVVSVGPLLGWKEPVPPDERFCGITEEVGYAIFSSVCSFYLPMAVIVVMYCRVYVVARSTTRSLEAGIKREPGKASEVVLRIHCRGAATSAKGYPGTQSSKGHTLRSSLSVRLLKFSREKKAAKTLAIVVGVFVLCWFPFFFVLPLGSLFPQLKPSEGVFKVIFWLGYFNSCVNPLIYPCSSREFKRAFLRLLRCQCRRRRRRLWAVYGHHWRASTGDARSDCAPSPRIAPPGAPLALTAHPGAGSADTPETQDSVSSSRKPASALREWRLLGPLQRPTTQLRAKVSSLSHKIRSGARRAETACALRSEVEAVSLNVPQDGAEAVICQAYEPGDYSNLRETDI
In short: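 Antagonism in isolated rat tissues: prostatic vas deferens (α1A), spleen (α1B), thoracic aorta (α1D). Each compound tested at a single concentration, and each concentration was investigated at least four times. pKb was calculated by the van Rossum method. pA2 was derived from Arunlakshana–Schild plots. WB4101 was used as the standard.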

Sequence of Alpha adrenergic receptor 1A and 1B (Rattus norvegicus) (P15823 whole entry, looked up): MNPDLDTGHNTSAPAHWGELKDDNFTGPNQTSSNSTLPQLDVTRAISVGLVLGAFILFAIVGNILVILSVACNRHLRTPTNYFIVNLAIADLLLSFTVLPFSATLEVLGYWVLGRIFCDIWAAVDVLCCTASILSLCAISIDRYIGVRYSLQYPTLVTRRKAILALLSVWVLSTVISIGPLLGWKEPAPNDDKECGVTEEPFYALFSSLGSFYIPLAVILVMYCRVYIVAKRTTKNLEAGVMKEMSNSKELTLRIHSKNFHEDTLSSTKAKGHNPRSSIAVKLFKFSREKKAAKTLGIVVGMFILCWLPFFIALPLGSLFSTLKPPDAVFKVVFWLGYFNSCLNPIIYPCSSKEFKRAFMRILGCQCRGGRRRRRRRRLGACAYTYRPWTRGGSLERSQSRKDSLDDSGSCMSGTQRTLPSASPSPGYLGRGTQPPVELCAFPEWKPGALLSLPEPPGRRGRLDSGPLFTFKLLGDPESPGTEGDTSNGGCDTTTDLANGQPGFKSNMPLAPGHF
Sequence of Alpha adrenergic receptor 1A and 1B (Rattus norvegicus) (P43140 whole entry, looked up): as the sequence (P43140 whole entry, looked up, one chain of several) above

SMILES	Ratio Ki [1]	Ratio pKb [2]	Ratio pKb [3]	Ki [4] [µM]	pKb [5]
COc1ccc(-c2cc3c(=O)n(CCN4CCN(c5ccccc5Cl)CC4)c(=O)[nH]c3[nH]2)cc1	10	4	2	1.07	7.69
O=c1[nH]c2[nH]c(-c3ccc(Cl)cc3)cc2c(=O)n1CCN1CCN(c2ccccc2Cl)CC1	898	2	18	1.51	7.66
Cc1ccc(-c2cc3c(=O)n(CCN4CCN(c5ccccc5Cl)CC4)c(=O)[nH]c3[nH]2)cc1	147	2	3	1.81	7.78
Cc1ccc(-c2cc3[nH]c(=O)n(CCN4CCN(c5ccccc5Cl)CC4)c(=O)c3[nH]2)cc1	> 500	0.4	0.5	> 10	6.44
